From ChEMBL document CHEMBL3297708, “Lead optimization of a novel series of imidazo[1,2-a]pyridine amides leading to a clinical candidate (Q203) as a multi- and extensively-drug-resistant anti-tuberculosis agent” (J Med Chem, 2014)
In brackets after ≈: the same amount, converted by molar mass.

Experiments:
[1] = Volume of distribution at steady state in mouse at 2 mg/kg, iv; format: ADME, organism-based; set-up: dose 2 mg/kg, route intravenous; conditions: in vivo, read-out: Vdss
How it was run: (§1)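 Mice dosed at 2 mg/kg i.v. and 10 mg/kg p.o.; plasma sampled and PK parameters (half-life, clearance, volume of distribution, Cmax, Tmax, AUC, oral bioavailability) derived from the plasma concentration–time profiles.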

[2] = target: T1, Cytochrome P450 1A2 (Homo sapiens, UniProt P05177); assay: Inhibition of recombinant CYP1A2 (unknown origin) by LC/MS/MS analysis; format: ADME
T1 sequence (P05177 whole entry): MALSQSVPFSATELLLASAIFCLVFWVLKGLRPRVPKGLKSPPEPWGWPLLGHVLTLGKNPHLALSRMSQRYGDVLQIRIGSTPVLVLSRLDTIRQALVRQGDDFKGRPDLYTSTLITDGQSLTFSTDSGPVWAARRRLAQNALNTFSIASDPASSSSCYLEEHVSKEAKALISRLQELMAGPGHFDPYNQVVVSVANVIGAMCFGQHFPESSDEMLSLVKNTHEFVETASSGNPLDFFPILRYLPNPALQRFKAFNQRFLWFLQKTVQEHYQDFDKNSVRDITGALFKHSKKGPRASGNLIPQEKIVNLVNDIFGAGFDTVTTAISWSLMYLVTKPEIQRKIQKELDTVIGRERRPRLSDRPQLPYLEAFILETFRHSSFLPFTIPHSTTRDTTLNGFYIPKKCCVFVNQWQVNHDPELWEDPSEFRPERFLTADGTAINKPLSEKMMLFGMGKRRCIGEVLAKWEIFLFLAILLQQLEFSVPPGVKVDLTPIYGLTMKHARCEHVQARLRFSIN
How it was run: (§2)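 Recombinant CYP enzymes (5 pmol/mL) with substrate, in 100 mM potassium phosphate pH 7.4, 3.3 mM MgCl2, with or without 1 mM NADPH; incubated 10 min (CYP1A2, CYP2C9), 20 min (CYP2C19, CYP2D6), or 3 min (CYP3A4); stopped with cold stop solution containing tolbutamide internal standard; metabolite measured by LC-MS/MS.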

[3] = AUC (0 to infinity) in mouse at 10 mg/kg, po; format: ADME, organism-based; set-up: time infinity, dose 10 mg/kg, route oral; conditions: plasma; how it was run: as §1
[4] = Tmax in mouse at 10 mg/kg, po; format: ADME, organism-based; set-up: dose 10 mg/kg, route oral; conditions: in vivo; how it was run: as §1
[5] = target: Cytochrome P450 2C9 (Homo sapiens, UniProt P11712); assay: Inhibition of recombinant CYP2C9 (unknown origin) by LC/MS/MS analysis; format: ADME; how it was run: as §2
Sequence of Cytochrome P450 2C9 (P11712 whole entry): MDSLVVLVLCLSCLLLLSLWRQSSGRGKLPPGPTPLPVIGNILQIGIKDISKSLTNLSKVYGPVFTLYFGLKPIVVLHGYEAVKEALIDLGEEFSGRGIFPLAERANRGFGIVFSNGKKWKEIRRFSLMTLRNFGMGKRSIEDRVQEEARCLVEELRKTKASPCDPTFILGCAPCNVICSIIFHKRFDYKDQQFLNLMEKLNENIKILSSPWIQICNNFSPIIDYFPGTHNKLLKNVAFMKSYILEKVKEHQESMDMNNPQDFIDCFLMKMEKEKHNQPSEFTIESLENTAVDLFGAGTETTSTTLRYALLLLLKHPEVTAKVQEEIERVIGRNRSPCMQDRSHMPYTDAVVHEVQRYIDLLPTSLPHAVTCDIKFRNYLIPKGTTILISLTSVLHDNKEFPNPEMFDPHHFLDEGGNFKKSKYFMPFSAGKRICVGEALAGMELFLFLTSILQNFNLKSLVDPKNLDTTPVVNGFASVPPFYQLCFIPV

[6] = Half life in mouse at 10 mg/kg, po; format: ADME, organism-based; set-up: dose 10 mg/kg, route oral; conditions: in vivo; how it was run: as §1
[7] = Cmax in mouse at 10 mg/kg, po; format: ADME, organism-based; set-up: dose 10 mg/kg, route oral; conditions: in vivo; how it was run: as §1
[8] = Oral bioavailability in mouse at 10 mg/kg; format: ADME, organism-based; conditions: in vivo; how it was run: as §1
[9] = target: Cytochrome P450 3A4 (Homo sapiens, UniProt P08684); assay: Inhibition of recombinant CYP3A4 (unknown origin) by LC/MS/MS analysis; format: ADME; how it was run: as §2
Sequence of Cytochrome P450 3A4 (P08684 whole entry): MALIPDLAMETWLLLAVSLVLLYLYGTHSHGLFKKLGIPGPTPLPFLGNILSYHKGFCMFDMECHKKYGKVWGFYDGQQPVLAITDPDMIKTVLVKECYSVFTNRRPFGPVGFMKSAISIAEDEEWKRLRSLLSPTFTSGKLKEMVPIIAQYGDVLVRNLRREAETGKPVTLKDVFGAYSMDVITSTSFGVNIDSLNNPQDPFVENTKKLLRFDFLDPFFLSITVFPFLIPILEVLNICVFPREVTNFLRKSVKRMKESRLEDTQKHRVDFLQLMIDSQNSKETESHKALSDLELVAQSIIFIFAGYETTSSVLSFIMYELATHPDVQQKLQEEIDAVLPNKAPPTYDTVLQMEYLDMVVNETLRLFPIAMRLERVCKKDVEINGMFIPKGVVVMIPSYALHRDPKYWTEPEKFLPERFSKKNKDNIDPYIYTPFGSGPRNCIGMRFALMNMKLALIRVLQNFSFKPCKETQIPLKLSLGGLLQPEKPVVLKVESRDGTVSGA

[10] = system: Mycobacterium tuberculosis; assay: Antimycobacterial activity against Mycobacterium tuberculosis H37Rv in macrophages; format: functional
How it was run: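 M. tuberculosis H37Rv replicating inside macrophages; intracellular MIC80 determined, i.e. concentration inhibiting 80% of growth.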

[11] = Half life in human liver microsomes; format: ADME
How it was run: (§3)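 Metabolic stability measured by incubation in human or mouse liver microsomal preparations; half-life reported.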

[12] = Half life in mouse liver microsomes; format: ADME; how it was run: as §3
[13] = target: Cytochrome P450 2D6 (Homo sapiens, UniProt P10635); assay: Inhibition of recombinant CYP2D6 (unknown origin) by LC/MS/MS analysis; format: ADME; how it was run: as §2
Sequence of Cytochrome P450 2D6 (P10635 whole entry): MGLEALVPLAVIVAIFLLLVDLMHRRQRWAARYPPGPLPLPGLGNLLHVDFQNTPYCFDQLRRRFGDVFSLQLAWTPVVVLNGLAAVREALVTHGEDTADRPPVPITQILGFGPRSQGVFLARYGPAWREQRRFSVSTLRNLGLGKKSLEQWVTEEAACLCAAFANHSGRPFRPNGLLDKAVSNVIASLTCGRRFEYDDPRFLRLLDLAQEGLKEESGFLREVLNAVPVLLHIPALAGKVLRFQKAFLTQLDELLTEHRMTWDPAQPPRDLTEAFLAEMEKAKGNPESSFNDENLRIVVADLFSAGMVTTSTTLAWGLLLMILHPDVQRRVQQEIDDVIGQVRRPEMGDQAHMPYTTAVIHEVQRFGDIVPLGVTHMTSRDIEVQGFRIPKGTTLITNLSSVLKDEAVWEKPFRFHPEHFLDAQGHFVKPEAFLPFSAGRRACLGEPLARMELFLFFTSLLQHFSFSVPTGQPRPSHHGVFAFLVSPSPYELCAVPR

[14] = target: Cytochrome P450 2C19 (Homo sapiens, UniProt P33261); assay: Inhibition of recombinant CYP2C19 (unknown origin) by LC/MS/MS analysis; format: ADME; how it was run: as §2
Sequence of Cytochrome P450 2C19 (P33261 whole entry): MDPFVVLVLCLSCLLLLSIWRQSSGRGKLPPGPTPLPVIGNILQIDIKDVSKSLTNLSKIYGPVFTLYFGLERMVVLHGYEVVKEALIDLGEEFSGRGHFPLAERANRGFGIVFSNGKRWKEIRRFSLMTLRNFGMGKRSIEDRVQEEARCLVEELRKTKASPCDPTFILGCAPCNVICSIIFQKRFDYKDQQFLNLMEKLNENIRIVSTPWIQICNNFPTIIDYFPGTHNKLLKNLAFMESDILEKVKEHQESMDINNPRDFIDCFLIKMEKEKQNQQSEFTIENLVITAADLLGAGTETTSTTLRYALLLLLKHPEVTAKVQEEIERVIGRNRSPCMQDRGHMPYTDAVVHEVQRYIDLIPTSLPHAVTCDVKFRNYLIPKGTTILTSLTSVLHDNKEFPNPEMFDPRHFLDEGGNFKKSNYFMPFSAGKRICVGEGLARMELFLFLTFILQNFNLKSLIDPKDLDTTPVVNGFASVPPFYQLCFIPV

[15] = Elimination half life in mouse at 2 mg/kg, iv; format: ADME, organism-based; set-up: dose 2 mg/kg, route intravenous; conditions: in vivo, read-out: beta t1/2 (converted); how it was run: as §1
[16] = system: Mycobacterium tuberculosis; assay: Antimycobacterial activity against Mycobacterium tuberculosis H37Rv in liquid broth culture medium; format: functional
How it was run: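 M. tuberculosis H37Rv replicating in liquid broth culture medium; MIC80 determined, i.e. concentration inhibiting 80% of growth.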

[17] = Clearence in mouse at 2 mg/kg, iv; format: ADME, organism-based; set-up: dose 2 mg/kg, route intravenous; conditions: in vivo; how it was run: as §1
[18] = Solubility of the compound in phosphate buffer at pH 7.4; format: physicochemical
[19] = Solubility of the compound in aqueous solution at pH 2.1; format: physicochemical
[20] = system: Mycobacterium tuberculosis; assay: Antimycobacterial activity against Mycobacterium tuberculosis H37Rv infected in BALB/c mouse assessed as lung bacterial load administered 3 weeks after infection via oral gavage for 28 days, five times per week measured per lung; format: functional, organism-based
How it was run: (§4)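 BALB/c mice infected intranasally with 2 x10^2 to 2 x 10^3 CFU M. tuberculosis H37Rv; oral gavage treatment started 3 weeks post-infection, given five times per week for 28 days; lung bacterial burden enumerated as log10 CFU per lung; values reported ± spread; untreated infected mice as baseline.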

[21] = system: Mycobacterium tuberculosis; assay: Antimycobacterial activity against Mycobacterium tuberculosis H37Rv infected in BALB/c mouse assessed as lung bacterial load at 15 mg/kg administered 3 weeks after infection via oral gavage for 28 days, five times per week measured per lung (reference value: 7.24 +/- 0.17 log10 CFU); format: functional; how it was run: as §4
[22] = system: Mycobacterium tuberculosis; assay: Antimycobacterial activity against Mycobacterium tuberculosis H37Rv infected in BALB/c mouse assessed as lung bacterial load at 10 mg/kg administered 3 weeks after infection via oral gavage for 28 days, five times per week measured per lung (reference value: 7.24 +/- 0.17 log10 CFU); format: functional; how it was run: as §4
[23] = system: Mycobacterium tuberculosis; assay: Antimycobacterial activity against Mycobacterium tuberculosis H37Rv infected in BALB/c mouse assessed as lung bacterial load at 2 mg/kg administered 3 weeks after infection via oral gavage for 28 days, five times per week measured per lung (reference value: 7.24 +/- 0.17 log10 CFU); format: functional; how it was run: as §4
[24] = system: Mycobacterium tuberculosis; assay: Antimycobacterial activity against Mycobacterium tuberculosis H37Rv infected in BALB/c mouse assessed as lung bacterial load at 50 mg/kg administered 3 weeks after infection via oral gavage for 28 days, five times per week measured per lung (reference value: 7.24 +/- 0.17 log10 CFU); format: functional; how it was run: as §4

SMILES: CCc1nc2cc(Cl)ccn2c1C(=O)NCc1ccc(N2CCN(c3ccc(F)cc3)CC2)cc1
- Vd [1]: 0.877 L/kg
- IC50 [2]: > 40 µM
- AUC(0-inf) [3]: 59600 ng·h/mL
- Tmax [4]: 2 h
- IC50 [5]: > 40 µM
- half-life [6]: 9.4 h
- Cmax [7]: 4450 ng/mL
- bioavailability [8]: 69.9%
- IC50 [9]: > 40 µM
- MIC80 [10]: 0.3 nM (≈ 0.148 ng/mL)
- half-life [11]: > 2 h
- half-life [12]: 0.555 h
- IC50 [13]: > 40 µM
- IC50 [14]: > 40 µM
- half-life [15]: 6.15 h
- MIC80 [16]: 5.7 nM (≈ 2.8 ng/mL)
- clearance [17]: 1.9 mL/min/kg

SMILES: CCc1nc2ccc(Cl)cn2c1C(=O)NCc1ccc(N2CCC(c3ccc(OC(F)(F)F)cc3)CC2)cc1 [TELACEBEC]
- Vd [1]: 5.27 L/kg
- IC50 [2]: > 100 µM
- AUC(0-inf) [3]: 44100 ng·h/mL
- Tmax [4]: 2 h
- IC50 [5]: > 100 µM
- half-life [6]: 23.4 h
- Cmax [7]: 1490 ng/mL
- bioavailability [8]: 90.7%
- IC50 [9]: > 100 µM
- MIC80 [10]: 1.43 nM (≈ 0.797 ng/mL)
- half-life [11]: > 2 h
- half-life [12]: > 2 h
- solubility [18]: 1.71 µg/mL (≈ 3.07 µM)
- IC50 [13]: > 100 µM
- IC50 [14]: > 100 µM
- solubility [19]: 41.5 µg/mL (≈ 74.5 µM)
- half-life [15]: 16.5 h
- MIC80 [16]: 4 nM (≈ 2.23 ng/mL)
- clearance [17]: 4 mL/min/kg

SMILES: NNC(=O)c1ccncc1 [ISONIAZID]
- inhibition [20]: Dose-dependent effect
- log10cfu [21]: 5.01
- MIC80 [10]: 617 nM (≈ 84.6 ng/mL)
- MIC80 [16]: 449 nM (≈ 61.6 ng/mL)

SMILES: CCc1nc2cc(Cl)ccn2c1C(=O)NCc1ccc(N2CCC(c3ccc(OC(F)(F)F)cc3)CC2)cc1
- Vd [1]: 14.3 L/kg
- inhibition [20]: Dose-dependent effect
- log10cfu [22]: 5.72
- IC50 [2]: > 100 µM
- AUC(0-inf) [3]: 27300 ng·h/mL
- Tmax [4]: 2 h
- IC50 [5]: 0.14 µM
- half-life [6]: 21.3 h
- Cmax [7]: 1990 ng/mL
- bioavailability [8]: 80.2%
- log10cfu [23]: 6.23
- IC50 [9]: > 100 µM
- MIC80 [10]: 3.7 nM (≈ 2.06 ng/mL)
- half-life [11]: > 2 h
- half-life [12]: > 2 h
- solubility [18]: 1.32 µg/mL (≈ 2.37 µM)
- log10cfu [24]: 5.65
- IC50 [13]: > 100 µM
- IC50 [14]: 0.29 µM
- solubility [19]: 55.8 µg/mL (≈ 100 µM)
- half-life [15]: 62.3 h
- MIC80 [16]: 4 nM (≈ 2.23 ng/mL)
- clearance [17]: 3.15 mL/min/kg
